Measurements published in ChEMBL document CHEMBL4017468, “Synthesis and biological evaluation of pyrimidine derivatives with diverse azabicyclic ether/amine as novel GPR119 agonist” (Bioorg Med Chem Lett, 2017).

target: T1, Glucose-dependent insulinotropic receptor (Homo sapiens, UniProt Q8TDV5); experiment: Agonist activity at human GPR119 expressed in HEK293 cells assessed as increase in cAMP stimulation measured after 60 mins by TR-FRET assay; assay type: functional, cell-based
T1 sequence (Q8TDV5 whole entry): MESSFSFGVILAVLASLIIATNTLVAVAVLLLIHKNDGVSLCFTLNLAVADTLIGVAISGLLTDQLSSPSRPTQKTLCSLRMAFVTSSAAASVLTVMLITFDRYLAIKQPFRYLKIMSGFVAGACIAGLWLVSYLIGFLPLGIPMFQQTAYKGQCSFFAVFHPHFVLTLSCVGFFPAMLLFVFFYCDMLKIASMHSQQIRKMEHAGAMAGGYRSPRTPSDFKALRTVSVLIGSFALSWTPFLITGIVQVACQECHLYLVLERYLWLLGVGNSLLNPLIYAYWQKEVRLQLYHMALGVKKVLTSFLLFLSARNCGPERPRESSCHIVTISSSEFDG
Procedure, shortened: (§1)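 HEK293 cells seeded at 4×10^3 cells/well, grown 24 h, then transiently transfected with a GPR119 expression plasmid using Lipofectamine/Plus. After 24 h, compounds were added in KRBH buffer with 0.1% BSA and 500 μM IBMX for 60 min at 37 °C. Cells were lysed 10 min at room temperature (50 mM phosphate, 1 M KF, 1.25% Triton X-100, pH 7.0). cAMP was read by HTRF. EC50 was taken as the concentration giving 50% of OEA-stimulated cAMP, and %max as the response relative to maximal OEA effect.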

First: CC(C)(C)OC(=O)N1CC2CCC1CC2Nc1ncnc(Nc2ccc(S(C)(=O)=O)cc2F)c1[N+](=O)[O-] (stereo in doubt; 27q) [listing 1 of 2 here]
Second: CC(C)(C)OC(=O)N1CC2CC1CC2Nc1ncnc(Nc2ccc(S(C)(=O)=O)cc2F)c1[N+](=O)[O-] (stereo in doubt; 27i) [listing 1 of 2 here]
The EC50 of the first is 2.7-fold lower: 0.0018 µM for the first, 0.0049 µM for the second.

Going from `CC(C)(C)OC(=O)N1CC2CC(Oc3ncnc(Nc4ccc(S(C)(=O)=O)cc4F)c3[N+](=O)[O-])C1C2` (stereo unspecified) to `CC(C)(C)OC(=O)N1CC2CC1CC2Oc1ncnc(Nc2ccc(S(C)(=O)=O)cc2F)c1[N+](=O)[O-]` (stereo unspecified), the EC50 falls from 0.0777 µM to 0.0056 µM (14-fold).

First: CC(C)(C)OC(=O)N1CC2CCC1CC2Nc1ncnc(Nc2ccc(S(C)(=O)=O)cc2F)c1[N+](=O)[O-] (stereo in doubt; 27s) [listing 1 of 2 here]
Second: CC(C)(C)OC(=O)N1CC2CC1CC2Nc1ncnc(Nc2ccc(S(C)(=O)=O)cc2F)c1[N+](=O)[O-] (stereo in doubt; 27k) [listing 1 of 2 here]
The EC50 of the first is lower: 0.0053 µM for the first, over 10 µM for the second.

Going from `CC(C)(C)OC(=O)N1CC2CCC1CC2Nc1ncnc(Nc2ccc(S(C)(=O)=O)cc2)c1[N+](=O)[O-]` (stereo in doubt; 27t) [listing 1 of 2 here] to `CC(C)(C)OC(=O)N1CC2CC1CC2Nc1ncnc(Nc2ccc(S(C)(=O)=O)cc2)c1[N+](=O)[O-]` (stereo in doubt; 27l) [listing 1 of 2 here], the EC50 rises from 0.0064 µM to over 10 µM.

Going from `CC(C)(C)OC(=O)N1CC2CC(Oc3ncnc(Nc4ccc(S(C)(=O)=O)cc4)c3[N+](=O)[O-])C1C2` (stereo unspecified) to `CC(C)(C)OC(=O)N1CC2CC1CC2Oc1ncnc(Nc2ccc(S(C)(=O)=O)cc2)c1[N+](=O)[O-]` (stereo unspecified), the EC50 falls from 0.315 µM to 0.11 µM (2.9-fold). The second is the more potent here.

First: CC(C)(C)OC(=O)N1C[C@@H]2CC[C@@H]1C[C@@H]2Oc1ncnc(Nc2ccc(S(C)(=O)=O)cc2F)c1[N+](=O)[O-] (relative stereo)
Second: CC(C)(C)OC(=O)N1CC2CCC1CC2Oc1ncnc(Nc2ccc(S(C)(=O)=O)cc2F)c1[N+](=O)[O-] (stereo unspecified)
The EC50 of the first is lower: 0.0012 µM for the first, over 10 µM for the second.

First: CC(C)(C)OC(=O)N1CC2CCC1CC2Nc1ncnc(Nc2ccc(S(C)(=O)=O)cc2)c1[N+](=O)[O-] (stereo in doubt; 27r) [listing 1 of 2 here]
Second: CC(C)(C)OC(=O)N1CC2CC1CC2Nc1ncnc(Nc2ccc(S(C)(=O)=O)cc2)c1[N+](=O)[O-] (stereo in doubt; 27j) [listing 1 of 2 here]
The EC50 of the first is 8.6-fold lower: 0.0056 µM for the first, 0.0482 µM for the second. The first is the more potent here.

Compared with `CC(C)(C)OC(=O)N1CC2CC(Nc3ncnc(Nc4ccc(S(C)(=O)=O)cc4F)c3[N+](=O)[O-])C1C2` (stereo in doubt; 27g) [listing 1 of 2 here], `CC(C)(C)OC(=O)N1CC2CC(Nc3ncnc(Nc4ccc(S(C)(=O)=O)cc4)c3[N+](=O)[O-])C1C2` (stereo in doubt; 27h) [listing 1 of 2 here] is higher in EC50: 0.236 µM for the first, over 10 µM for the second. The first is the more potent here.

First: CC(C)(C)OC(=O)N1CC2CCC1CC2Oc1ncnc(Nc2ccc(S(C)(=O)=O)cc2)c1[N+](=O)[O-] (stereo in doubt; 27n) [listing 1 of 2 here]
Second: CC(C)(C)OC(=O)N1CC2CC(Nc3ncnc(Nc4ccc(S(C)(=O)=O)cc4)c3[N+](=O)[O-])C1C2 (stereo in doubt; 27f) [listing 1 of 2 here]
The EC50 of the first is lower: 0.0031 µM for the first, over 1 µM for the second. The first is the more potent here.

First: CC(C)(C)OC(=O)N1CC2CCC1CC2Oc1ncnc(Nc2ccc(S(C)(=O)=O)cc2)c1[N+](=O)[O-] (stereo in doubt; 27p) [listing 1 of 2 here]
Second: CC(C)(C)OC(=O)N1CC2CC(Nc3ncnc(Nc4ccc(S(C)(=O)=O)cc4F)c3[N+](=O)[O-])C1C2 (stereo in doubt; 27e) [listing 1 of 2 here]
The EC50 of the first is higher: over 10 µM for the first, 0.053 µM for the second.

target: T2, Glucose-dependent insulinotropic receptor (Homo sapiens) (UniProt Q8TDV5); experiment: Agonist activity at human GPR119 expressed in HEK293 cells assessed as increase in cAMP stimulation measured after 60 mins by TR-FRET assay relative to oleoylethanolamide; assay type: functional, cell-based; procedure, shortened: as §1
T2 sequence (whole entry): T1 sequence (Q8TDV5 whole entry)

In order of falling %max:
1. CC(C)(C)OC(=O)N1C[C@@H]2CC[C@@H]1C[C@@H]2Oc1ncnc(Nc2ccc(S(C)(=O)=O)cc2F)c1[N+](=O)[O-] (relative stereo)  112%
2. CC(C)(C)OC(=O)N1CC2CCC1CC2Nc1ncnc(Nc2ccc(S(C)(=O)=O)cc2F)c1[N+](=O)[O-] (stereo in doubt; 27q) [listing 2 of 2 here]  104%
3. CC(C)(C)OC(=O)N1CC2CC1CC2Oc1ncnc(Nc2ccc(S(C)(=O)=O)cc2)c1[N+](=O)[O-] (stereo unspecified)  101%
4. CCCCCCCC/C=C\CCCCCCCC(=O)NCCO  100%
5. CC(C)(C)OC(=O)N1CC2CC1CC2Nc1ncnc(Nc2ccc(S(C)(=O)=O)cc2F)c1[N+](=O)[O-] (stereo in doubt; 27i) [listing 2 of 2 here]  97%
6. CC(C)(C)OC(=O)N1CC2CC1CC2Nc1ncnc(Nc2ccc(S(C)(=O)=O)cc2)c1[N+](=O)[O-] (stereo in doubt; 27j) [listing 2 of 2 here]  94.3%
7. CC(C)(C)OC(=O)N1CC2CC1CC2Oc1ncnc(Nc2ccc(S(C)(=O)=O)cc2F)c1[N+](=O)[O-] (stereo unspecified)  86.7%
8. CC(C)(C)OC(=O)N1CC2CCC1CC2Nc1ncnc(Nc2ccc(S(C)(=O)=O)cc2)c1[N+](=O)[O-] (stereo in doubt; 27r) [listing 2 of 2 here]  78.9%
9. CC(C)(C)OC(=O)N1CC2CC(Nc3ncnc(Nc4ccc(S(C)(=O)=O)cc4F)c3[N+](=O)[O-])C1C2 (stereo in doubt; 27e) [listing 2 of 2 here]  76.7%
10. CC(C)(C)OC(=O)N1CC2CCC1CC2Oc1ncnc(Nc2ccc(S(C)(=O)=O)cc2)c1[N+](=O)[O-] (stereo in doubt; 27n) [listing 2 of 2 here]  71.9%
11. CC(C)(C)OC(=O)N1CC2CC(Nc3ncnc(Nc4ccc(S(C)(=O)=O)cc4F)c3[N+](=O)[O-])C1C2 (stereo in doubt; 27g) [listing 2 of 2 here]  63.4%
12. CC(C)(C)OC(=O)N1CC2CCC1CC2Nc1ncnc(Nc2ccc(S(C)(=O)=O)cc2F)c1[N+](=O)[O-] (stereo in doubt; 27s) [listing 2 of 2 here]  63.2%
13. CC(C)(C)OC(=O)N1CC2CC(Oc3ncnc(Nc4ccc(S(C)(=O)=O)cc4)c3[N+](=O)[O-])C1C2 (stereo unspecified)  58.4%
14. CC(C)(C)OC(=O)N1CC2CCC1CC2Nc1ncnc(Nc2ccc(S(C)(=O)=O)cc2)c1[N+](=O)[O-] (stereo in doubt; 27t) [listing 2 of 2 here]  58.1%
15. CC(C)(C)OC(=O)N1CC2CC(Oc3ncnc(Nc4ccc(S(C)(=O)=O)cc4F)c3[N+](=O)[O-])C1C2 (stereo unspecified)  52.6%
16. CC(C)(C)OC(=O)N1CC2CCC1CC2Oc1ncnc(Nc2ccc(S(C)(=O)=O)cc2)c1[N+](=O)[O-] (stereo in doubt; 27p) [listing 2 of 2 here]  44.7%
17. CC(C)(C)OC(=O)N1CC2CC(Nc3ncnc(Nc4ccc(S(C)(=O)=O)cc4)c3[N+](=O)[O-])C1C2 (stereo in doubt; 27f) [listing 2 of 2 here]  38.9%
18. CC(C)(C)OC(=O)N1CC2CC1CC2Nc1ncnc(Nc2ccc(S(C)(=O)=O)cc2F)c1[N+](=O)[O-] (stereo in doubt; 27k) [listing 2 of 2 here]  34.8%
19. CC(C)(C)OC(=O)N1CC2CCC1CC2Oc1ncnc(Nc2ccc(S(C)(=O)=O)cc2F)c1[N+](=O)[O-] (stereo unspecified)  32.9%
20. CC(C)(C)OC(=O)N1CC2CC1CC2Nc1ncnc(Nc2ccc(S(C)(=O)=O)cc2)c1[N+](=O)[O-] (stereo in doubt; 27l) [listing 2 of 2 here]  25.1%
21. CC(C)(C)OC(=O)N1CC2CC(Nc3ncnc(Nc4ccc(S(C)(=O)=O)cc4)c3[N+](=O)[O-])C1C2 (stereo in doubt; 27h) [listing 2 of 2 here]  21.6%
